Measurements taken from ChEMBL document CHEMBL3632612, “Discovery of WQ-3810: Design, synthesis, and evaluation of 7-(3-alkylaminoazetidin-1-yl)fluoro-quinolones as orally active antibacterial agents” (Eur J Med Chem, 2015).
Values after ≈ are worked out from the molar mass of the structure shown.

Columns and labels:
Providencia rettgeri = assay: Antibacterial activity against Providencia rettgeri W1008 assessed as growth inhibition at 128 to 0.002 mg/L incubated for 18 hrs at 37 degC by agar dilution method; assay type: functional; conditions: W1008, 18 h
In short: (§1)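 Agar dilution on Mueller Hinton agar per Japanese Society of Chemotherapy standard method; about 10⁴ cfu inoculated onto plates holding two-fold dilution series; incubation 37°C, 18 h; MIC read as growth endpoint.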

Pseudomonas aeruginosa [1] = assay: Antibacterial activity against Pseudomonas aeruginosa 15846 assessed as growth inhibition at 128 to 0.002 mg/L incubated for 18 hrs at 37 degC by agar dilution method; assay type: functional; conditions: Pseudomonas aeruginosa, 15846, 18 h; in short: as §1
[2] = Drug excretion in Sprague-Dawley rat urine at 10 mg/kg, po after 24 hrs by HPLC; assay type: ADME, organism-based; conditions: read-out: Drug excretion
In short: (§2)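 Six-week male Sprague-Dawley rats, fasted overnight; oral dose suspended in 0.5% methylcellulose, iv dose dissolved in 0.04 N NaOH. Urine from intact rats in metabolic cages, bile from bile duct-cannulated rats, 0–24 h. Bile alkaline-hydrolysed (1 N NaOH, 37°C, 1 h) to convert glucuronides; HPLC with UV 290 nm and internal standard; % of dose; mean ± S.D., three rats.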

[3] = Drug excretion in Sprague-Dawley rat urine at 5 mg/kg, iv after 24 hrs by HPLC; assay type: ADME, organism-based; conditions: read-out: Drug excretion; in short: as §2
[4] = Solubility of the compound in JP2 solution at pH 6.8 after 24 hrs at 25 degC by HPLC; assay type: physicochemical
In short: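 Excess solid shaken in JP2 (50 mM potassium dihydrogenphosphate, pH 6.8) at 25°C for 24 h to equilibrium, filtered 0.45 µm; filtrate concentration by reversed-phase UPLC, UV 290 nm; mean ± S.D., n=3.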

Serratia marcescens [5] = assay: Antibacterial activity against Serratia marcescens IFO3736 assessed as growth inhibition at 128 to 0.002 mg/L incubated for 18 hrs at 37 degC by agar dilution method; assay type: functional; conditions: IFO3736, 18 h; in short: as §1
Salmonella typhimurium = assay: Antibacterial activity against Salmonella typhimurium IFO13245 assessed as growth inhibition at 128 to 0.002 mg/L incubated for 18 hrs at 37 degC by agar dilution method; assay type: functional, Salmonella enterica subsp. enterica serovar Typhimurium; conditions: Salmonella enterica, IFO13245, 18 h; in short: as §1
Serratia marcescens [6] = assay: Antibacterial activity against Serratia marcescens T-55 assessed as growth inhibition at 128 to 0.002 mg/L incubated for 18 hrs at 37 degC by agar dilution method; assay type: functional; conditions: T-55, 18 h; in short: as §1
Enterobacter cloacae = assay: Antibacterial activity against Enterobacter cloacae IFO13535 assessed as growth inhibition at 128 to 0.002 mg/L incubated for 18 hrs at 37 degC by agar dilution method; assay type: functional; conditions: IFO13535, 18 h; in short: as §1
Proteus vulgaris = assay: Antibacterial activity against Proteus vulgaris IFO3167 assessed as growth inhibition at 128 to 0.002 mg/L incubated for 18 hrs at 37 degC by agar dilution method; assay type: functional; conditions: IFO3167, 18 h; in short: as §1
Proteus mirabilis = assay: Antibacterial activity against Proteus mirabilis IFO3849 assessed as growth inhibition at 128 to 0.002 mg/L incubated for 18 hrs at 37 degC by agar dilution method; assay type: functional; conditions: IFO3849, 18 h; in short: as §1
Pseudomonas aeruginosa [7] = assay: Antibacterial activity against Pseudomonas aeruginosa E-2 assessed as growth inhibition at 128 to 0.002 mg/L incubated for 18 hrs at 37 degC by agar dilution method; assay type: functional; conditions: E-2, 18 h; in short: as §1
Pseudomonas aeruginosa [8] = assay: Antibacterial activity against Pseudomonas aeruginosa IFO3445 assessed as growth inhibition at 128 to 0.002 mg/L incubated for 18 hrs at 37 degC by agar dilution method; assay type: functional; conditions: IFO3445, 18 h; in short: as §1
DNA gyrase = DNA gyrase (Escherichia coli, UniProt P0AES4+P0AES6); assay: Inhibition of Escherichia coli DNA gyrase preincubated for 5 mins at 37 degC before addition of relaxed pBR322 as substrate by supercoiling assay; assay type: protein-complex assay
[9] = Drug excretion in Sprague-Dawley rat at 10 mg/kg, po after 24 hrs by HPLC; assay type: ADME, organism-based; conditions: in vivo, read-out: Drug excretion; in short: as §2
[10] = Passive permeability of the compound after 5 hrs at 25 degC by PAMPA assay; assay type: physicochemical; conditions: read-out: Peff
In short: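 PAMPA: 10 µM compound in PBS with 5% MeOH in donor, PBS acceptor; 25°C, 5 h; both sides quantified by HPLC; Peff derived from donor/acceptor concentrations, volumes, 0.3 cm² filter area and 18,000 s; mean ± S.D., n=3.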

[11] = Drug excretion in Sprague-Dawley rat assessed as unmetabolized form at 5 mg/kg, iv after 24 hrs by HPLC; assay type: ADME, organism-based; conditions: in vivo, read-out: Drug excretion; in short: as §2
Morganella morganii = assay: Antibacterial activity against Morganella morganii W1026 assessed as growth inhibition at 128 to 0.002 mg/L incubated for 18 hrs at 37 degC by agar dilution method; assay type: functional; conditions: W1026, 18 h; in short: as §1
Klebsiella pneumoniae [12] = assay: Antibacterial activity against Klebsiella pneumoniae DT-S assessed as growth inhibition at 128 to 0.002 mg/L incubated for 18 hrs at 37 degC by agar dilution method; assay type: functional; in short: as §1
Escherichia coli [13] = assay: Antibacterial activity against Escherichia coli KC-14 assessed as growth inhibition at 128 to 0.002 mg/L incubated for 18 hrs at 37 degC by agar dilution method; assay type: functional; conditions: KC-14, 18 h; in short: as §1
Citrobacter freundii = assay: Antibacterial activity against Citrobacter freundii IFO1268 assessed as growth inhibition at 128 to 0.002 mg/L incubated for 18 hrs at 37 degC by agar dilution method; assay type: functional; conditions: IFO1268, 18 h; in short: as §1
[14] = test system: Acinetobacter calcoaceticus; assay: Antibacterial activity against Acinetobacter calcoaceticus Ac-54 assessed as growth inhibition at 128 to 0.002 mg/L incubated for 18 hrs at 37 degC by agar dilution method; assay type: functional; conditions: Ac-54, 18 h; in short: as §1
[15] = Drug excretion in Sprague-Dawley rat bile assessed as unmetabolized form at 5 mg/kg, iv after 24 hrs by HPLC; assay type: ADME, organism-based; conditions: read-out: Drug excretion; in short: as §2
Escherichia coli [16] = assay: Antibacterial activity against Escherichia coli 177 assessed as growth inhibition at 128 to 0.002 mg/L incubated for 18 hrs at 37 degC by agar dilution method; assay type: functional; conditions: Escherichia coli, 177, 18 h; in short: as §1
Escherichia coli [17] = assay: Antibacterial activity against Escherichia coli NIHJ assessed as growth inhibition at 128 to 0.002 mg/L incubated for 18 hrs at 37 degC by agar dilution method; assay type: functional; in short: as §1
[18] = Drug excretion in Sprague-Dawley rat bile assessed as unmetabolized form at 10 mg/kg, po after 24 hrs by HPLC; assay type: ADME, organism-based; conditions: read-out: Drug excretion; in short: as §2
[19] = Oral drug absorption in Sprague-Dawley rat at 10 mg/kg, po after 24 hrs by HPLC; assay type: ADME, organism-based; conditions: in vivo
In short: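 Absorption rate computed as total urinary plus biliary excretion (% of dose, summed means) after oral dosing divided by total after iv dosing; excretion measured in fasted male Sprague-Dawley rats by HPLC over 24 h, bile glucuronides alkaline-hydrolysed.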

Klebsiella pneumoniae [20] = assay: Antibacterial activity against Klebsiella pneumoniae KC-1 assessed as growth inhibition at 128 to 0.002 mg/L incubated for 18 hrs at 37 degC by agar dilution method; assay type: functional; conditions: KC-1, 18 h; in short: as §1

SMILES: Cc1c(N2CC(N)C2)c(F)cc2c(=O)c(C(=O)O)cn(-c3nc(N)c(F)cc3F)c12
- MIC (Providencia rettgeri): 0.061 µg/mL (≈ 0.145 µM)
- MIC (Pseudomonas aeruginosa [1]): 0.061 µg/mL (≈ 0.145 µM)
- dose excreted at 24 h [2]: 4%
- dose excreted at 24 h [3]: 44%
- solubility at 24 h [4]: 27 µg/mL (≈ 64.4 µM)
- MIC (Serratia marcescens [5]): 0.061 µg/mL (≈ 0.145 µM)
- MIC (Salmonella typhimurium): 0.061 µg/mL (≈ 0.145 µM)
- MIC (Serratia marcescens [6]): 0.061 µg/mL (≈ 0.145 µM)
- MIC (Enterobacter cloacae): 0.061 µg/mL (≈ 0.145 µM)
- MIC (Proteus vulgaris): 0.061 µg/mL (≈ 0.145 µM)
- MIC (Proteus mirabilis): 0.061 µg/mL (≈ 0.145 µM)
- MIC (Pseudomonas aeruginosa [7]): 0.061 µg/mL (≈ 0.145 µM)
- MIC (Pseudomonas aeruginosa [8]): 0.061 µg/mL (≈ 0.145 µM)
- IC50 (DNA gyrase): 286 nM
- dose excreted at 24 h [9]: 8.2%
- Papp at 5 h [10]: 0.12 ×10⁻⁶ cm/s
- dose excreted at 24 h [11]: 85%
- MIC (Morganella morganii): 0.061 µg/mL (≈ 0.145 µM)
- MIC (Klebsiella pneumoniae [12]): 0.061 µg/mL (≈ 0.145 µM)
- MIC (Escherichia coli [13]): 0.004 µg/mL (≈ 0.00954 µM)
- MIC (Citrobacter freundii): 0.061 µg/mL (≈ 0.145 µM)
- MIC [14]: 0.061 µg/mL (≈ 0.145 µM)
- dose excreted at 24 h [15]: 41%
- MIC (Escherichia coli [16]): 0.004 µg/mL (≈ 0.00954 µM)
- MIC (Escherichia coli [17]): 0.004 µg/mL (≈ 0.00954 µM)
- dose excreted at 24 h [18]: 4.2%
- Fa at 24 h [19]: 9.6%
- MIC (Klebsiella pneumoniae [20]): 0.061 µg/mL (≈ 0.145 µM)
